Laboratory results reported in ChEMBL document CHEMBL5724801, “EUbOPEN Chemogenomics Library - Multiplex” (2024).
“And” between values parts separate entries of the source, which are not always exact repeats. Equal values may be shown once.

Test system: Fibroblast
Experiment: Multiplex assay against human fibroblast
Format: toxicity, cell-based
In short: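 Hoechst33342, BioTracker Green Microtubule Cytoskeleton Dye, MitoTracker Red and Annexin V Alexa Fluor 680 were added to live cells at seeding, and imaging on a CQ1 microscope at 37°C and 5% CO2 followed compound addition. Gating by CellPathfinder machine learning separated cells into Hoechst high-intensity objects or normal cells, then normal cells into healthy, pyknosed or fragmented nuclei, then pyknosed cells into mitotic or apoptotic. Per cents of healthy-nucleus cells are reported for the tubulin, mitochondrial-mass and membrane-permeability phenotypes.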

[1] = 12 h, 1 µM, compound concentration 1 uM
[2] = 12 h, 10 µM, compound concentration 10 uM
[3] = 24 h, 1 µM, compound concentration 1 uM
[4] = 24 h, 10 µM, compound concentration 10 uM
[5] = 48 h, 1 µM, compound concentration 1 uM
[6] = 48 h, 10 µM, compound concentration 10 uM

CCOC(=O)c1c(/C(C#N)=C\N)c2ccc(Cl)c(Cl)c2n1C
Population Fragmented Nuclei (%) [1]: 11.86% and 4.52% | Population Healthy Nuclei (%) [1]: 64.41% and 76.92% | Population Hoechst High Intensity Objects (%) [1]: 0% | Population Membrane Permeable-Phenotype (%) [1]: 0% and 2.94% | Population Mitochondria Different-Phenotype (%) [1]: 11.84% and 14.71% | Population Mitotic Cells (%) [1]: 96.43% and 85.37% | Population Normal (%) [1]: 100% | Population Pyknosed Nuclei (%) [1]: 23.73% and 18.55% | Population Tubulin-Different-Phenotype (%) [1]: 10.53% and 18.82% | Total Cell Count [1]: 118 and 221 | Population Apoptotic (%) [2]: 24.32% and 12.77% | Population Fragmented Nuclei (%) [2]: 10.92% and 3.83% | Population Healthy Nuclei (%) [2]: 67.82% and 76.17% | Population Hoechst High Intensity Objects (%) [2]: 0% | Population Membrane Permeable-Phenotype (%) [2]: 4.24% and 1.12% | Population Mitochondria Different-Phenotype (%) [2]: 3.39% and 7.82% | Population Mitotic Cells (%) [2]: 75.68% and 87.23% | Population Normal (%) [2]: 100% | Population Pyknosed Nuclei (%) [2]: 21.26% and 20% | Population Tubulin-Different-Phenotype (%) [2]: 15.25% and 16.2% | Total Cell Count [2]: 174 and 235 | Population Apoptotic (%) [3]: 0% and 20.83% | Population Fragmented Nuclei (%) [3]: 7.25% and 3.83% | Population Healthy Nuclei (%) [3]: 72.46% and 85.96% | Population Hoechst High Intensity Objects (%) [3]: 0% | Population Membrane Permeable-Phenotype (%) [3]: 4% and 1.98% | Population Mitochondria Different-Phenotype (%) [3]: 3% and 6.93% | Population Mitotic Cells (%) [3]: 100% and 79.17% | Population Normal (%) [3]: 100% | Population Pyknosed Nuclei (%) [3]: 20.29% and 10.21% | Population Tubulin-Different-Phenotype (%) [3]: 11% and 18.81% | Total Cell Count [3]: 138 and 235 | Population Apoptotic (%) [4]: 14.81% and 20.59% | Population Fragmented Nuclei (%) [4]: 8.02% and 1.27% | Population Healthy Nuclei (%) [4]: 77.54% and 84.39% | Population Hoechst High Intensity Objects (%) [4]: 0% | Population Membrane Permeable-Phenotype (%) [4]: 3.45% and 2.5% | Population Mitochondria Different-Phenotype (%) [4]: 4.14% and 7% | Population Mitotic Cells (%) [4]: 85.19% and 79.41% | Population Normal (%) [4]: 100% | Population Pyknosed Nuclei (%) [4]: 14.44% and 14.35% | Population Tubulin-Different-Phenotype (%) [4]: 11.03% and 18.5% | Total Cell Count [4]: 187 and 237 | Population Apoptotic (%) [5]: 40% and 25% | Population Fragmented Nuclei (%) [5]: 12.18% and 3.67% | Population Healthy Nuclei (%) [5]: 84.62% and 91.43% | Population Hoechst High Intensity Objects (%) [5]: 0% | Population Membrane Permeable-Phenotype (%) [5]: 0% and 2.68% | Population Mitotic Cells (%) [5]: 60% and 75% | Population Normal (%) [5]: 100% | Population Pyknosed Nuclei (%) [5]: 3.21% and 4.9% | Population Tubulin-Different-Phenotype (%) [5]: 7.58% and 20.98% | Total Cell Count [5]: 156 and 245 | Population Apoptotic (%) [6]: 44.44% and 21.05% | Population Fragmented Nuclei (%) [6]: 8.78% and 2.61% | Population Healthy Nuclei (%) [6]: 86.83% and 89.13% | Population Hoechst High Intensity Objects (%) [6]: 0% | Population Membrane Permeable-Phenotype (%) [6]: 0.56% and 2.93% | Population Mitochondria Different-Phenotype (%) [6]: 11.24% and 1.95% | Population Mitotic Cells (%) [6]: 55.56% and 78.95% | Population Normal (%) [6]: 100% | Population Pyknosed Nuclei (%) [6]: 4.39% and 8.26% | Total Cell Count [6]: 205 and 230

CCn1c(-c2nonc2N)nc2c(C#CC(C)(C)O)ncc(OCC3CCCNC3)c21 (configuration not stated)
Population Apoptotic (%) [1]: 9.09% and 27.03% | Population Fragmented Nuclei (%) [1]: 15.15% and 9.22% | Population Healthy Nuclei (%) [1]: 64.85% and 77.66% | Population Hoechst High Intensity Objects (%) [1]: 0% | Population Membrane Permeable-Phenotype (%) [1]: 4.67% and 1.83% | Population Mitochondria Different-Phenotype (%) [1]: 8.41% and 8.68% | Population Mitotic Cells (%) [1]: 90.91% and 72.97% | Population Normal (%) [1]: 100% | Population Pyknosed Nuclei (%) [1]: 20% and 13.12% | Population Tubulin-Different-Phenotype (%) [1]: 9.35% and 19.63% | Total Cell Count [1]: 165 and 282 | Population Apoptotic (%) [2]: 13.33% and 12.2% | Population Fragmented Nuclei (%) [2]: 17.67% and 9.62% | Population Healthy Nuclei (%) [2]: 66.43% and 74.62% | Population Hoechst High Intensity Objects (%) [2]: 0% | Population Membrane Permeable-Phenotype (%) [2]: 6.91% and 2.06% | Population Mitochondria Different-Phenotype (%) [2]: 25% and 13.4% | Population Mitotic Cells (%) [2]: 86.67% and 87.8% | Population Normal (%) [2]: 100% | Population Pyknosed Nuclei (%) [2]: 15.9% and 15.77% | Population Tubulin-Different-Phenotype (%) [2]: 35.64% and 40.21% | Total Cell Count [2]: 283 and 260 | Population Fragmented Nuclei (%) [3]: 14.1% and 7.45% | Population Healthy Nuclei (%) [3]: 73.08% and 80.78% | Population Hoechst High Intensity Objects (%) [3]: 0% | Population Membrane Permeable-Phenotype (%) [3]: 0.88% and 1.46% | Population Mitochondria Different-Phenotype (%) [3]: 5.26% and 11.65% | Population Mitotic Cells (%) [3]: 90% and 63.33% | Population Normal (%) [3]: 100% | Population Pyknosed Nuclei (%) [3]: 12.82% and 11.76% | Total Cell Count [3]: 156 and 255 | Population Apoptotic (%) [4]: 7.41% and 9.09% | Population Fragmented Nuclei (%) [4]: 24.25% and 15.79% | Population Healthy Nuclei (%) [4]: 61.04% and 77.78% | Population Hoechst High Intensity Objects (%) [4]: 0% | Population Membrane Permeable-Phenotype (%) [4]: 1.79% and 2.26% | Population Mitotic Cells (%) [4]: 92.59% and 90.91% | Population Normal (%) [4]: 100% | Population Pyknosed Nuclei (%) [4]: 14.71% and 6.43% | Population Tubulin-Different-Phenotype (%) [4]: 40.18% and 33.08% | Total Cell Count [4]: 367 and 342 | Population Apoptotic (%) [5]: 23.08% and 33.33% | Population Fragmented Nuclei (%) [5]: 5.03% and 4.44% | Population Healthy Nuclei (%) [5]: 86.79% and 87.1% | Population Hoechst High Intensity Objects (%) [5]: 0% | Population Membrane Permeable-Phenotype (%) [5]: 2.9% and 4.63% | Population Mitotic Cells (%) [5]: 76.92% and 66.67% | Population Normal (%) [5]: 100% | Population Pyknosed Nuclei (%) [5]: 8.18% and 8.47% | Total Cell Count [5]: 159 and 248 | Population Apoptotic (%) [6]: 30% and 29.41% | Population Fragmented Nuclei (%) [6]: 21.53% and 21.32% | Population Healthy Nuclei (%) [6]: 69.97% and 74.37% | Population Hoechst High Intensity Objects (%) [6]: 0% | Population Membrane Permeable-Phenotype (%) [6]: 1.21% and 0.68% | Population Mitochondria Different-Phenotype (%) [6]: 8.91% and 1.71% | Population Mitotic Cells (%) [6]: 70% and 70.59% | Population Normal (%) [6]: 100% | Population Pyknosed Nuclei (%) [6]: 8.5% and 4.31% | Population Tubulin-Different-Phenotype (%) [6]: 29.55% and 33.11% | Total Cell Count [6]: 353 and 394

Cc1ccc(-c2c(C(=O)CF)n(CCCO)c3ncnc(N)c23)cc1
Population Apoptotic (%) [1]: 36% and 12.9% | Population Fragmented Nuclei (%) [1]: 17.65% and 9.49% | Population Healthy Nuclei (%) [1]: 63.97% and 78.26% | Population Hoechst High Intensity Objects (%) [1]: 0% | Population Membrane Permeable-Phenotype (%) [1]: 1.15% and 2.53% | Population Mitochondria Different-Phenotype (%) [1]: 9.2% and 6.06% | Population Mitotic Cells (%) [1]: 64% and 87.1% | Population Normal (%) [1]: 100% | Population Pyknosed Nuclei (%) [1]: 18.38% and 12.25% | Population Tubulin-Different-Phenotype (%) [1]: 13.79% and 12.12% | Total Cell Count [1]: 136 and 253 | Population Apoptotic (%) [2]: 6.98% and 18.18% | Population Fragmented Nuclei (%) [2]: 10.16% and 6% | Population Healthy Nuclei (%) [2]: 66.84% and 77.5% | Population Hoechst High Intensity Objects (%) [2]: 0% | Population Membrane Permeable-Phenotype (%) [2]: 4% and 4.52% | Population Mitochondria Different-Phenotype (%) [2]: 8% and 11.61% | Population Mitotic Cells (%) [2]: 93.02% and 81.82% | Population Normal (%) [2]: 100% | Population Pyknosed Nuclei (%) [2]: 22.99% and 16.5% | Population Tubulin-Different-Phenotype (%) [2]: 19.2% and 29.03% | Total Cell Count [2]: 187 and 200 | Population Apoptotic (%) [3]: 12.12% and 12% | Population Healthy Nuclei (%) [3]: 62.58% and 87.98% | Population Hoechst High Intensity Objects (%) [3]: 0% | Population Membrane Permeable-Phenotype (%) [3]: 6.86% and 1.32% | Population Mitochondria Different-Phenotype (%) [3]: 2.94% and 5.29% | Population Mitotic Cells (%) [3]: 87.88% and 88% | Population Normal (%) [3]: 100% | Population Pyknosed Nuclei (%) [3]: 20.25% and 9.69% | Population Tubulin-Different-Phenotype (%) [3]: 14.71% and 10.57% | Total Cell Count [3]: 163 and 258 | Population Apoptotic (%) [4]: 9.3% and 10% | Population Fragmented Nuclei (%) [4]: 8.8% and 4.95% | Population Healthy Nuclei (%) [4]: 71.3% and 85.15% | Population Hoechst High Intensity Objects (%) [4]: 0% | Population Membrane Permeable-Phenotype (%) [4]: 8.44% and 2.33% | Population Mitochondria Different-Phenotype (%) [4]: 4.55% and 5.81% | Population Mitotic Cells (%) [4]: 90.7% and 90% | Population Normal (%) [4]: 100% | Population Pyknosed Nuclei (%) [4]: 19.91% and 9.9% | Population Tubulin-Different-Phenotype (%) [4]: 23.38% and 29.07% | Total Cell Count [4]: 216 and 202 | Population Apoptotic (%) [5]: 26.67% and 20% | Population Healthy Nuclei (%) [5]: 73.05% and 89.29% | Population Hoechst High Intensity Objects (%) [5]: 0% | Population Membrane Permeable-Phenotype (%) [5]: 1.64% and 1.78% | Population Mitotic Cells (%) [5]: 73.33% and 80% | Population Normal (%) [5]: 100% | Population Pyknosed Nuclei (%) [5]: 8.98% and 7.94% | Population Tubulin-Different-Phenotype (%) [5]: 7.38% and 16.44% | Total Cell Count [5]: 167 and 252 | Population Apoptotic (%) [6]: 9.09% and 27.27% | Population Fragmented Nuclei (%) [6]: 7.76% and 9.13% | Population Healthy Nuclei (%) [6]: 87.21% and 80.29% | Population Hoechst High Intensity Objects (%) [6]: 0% | Population Membrane Permeable-Phenotype (%) [6]: 1.57% and 0.6% | Population Mitochondria Different-Phenotype (%) [6]: 8.9% and 2.4% | Population Mitotic Cells (%) [6]: 90.91% and 72.73% | Population Normal (%) [6]: 100% | Population Pyknosed Nuclei (%) [6]: 5.02% and 10.58% | Population Tubulin-Different-Phenotype (%) [6]: 9.42% and 27.54% | Total Cell Count [6]: 219 and 208
